Measurements published in ChEMBL document CHEMBL3351464, “Identifying novel selective non-nucleoside DNA methyltransferase 1 inhibitors through docking-based virtual screening” (J Med Chem, 2014).
Active and inactive are the calls of the source. No cut-off for these calls is given here.

How the values were obtained:
[1] = target: T1, DNA (cytosine-5)-methyltransferase 1 (Mus musculus, UniProt P13864); assay: Inhibition of N-terminal His6-tagged mouse DNMT1 (731 to 1602 residues) expressed in Escherichia coli BL21 (DE3) incubated for 15 mins before addition of [3H]-SAM and poly(dI-dC).poly(dI-dC) by liquid scintillation counting based radioactive methylation assay
How it was run: (§1)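 Enzyme was preincubated with compound for 15 min at room temperature, then reacted for 60 min at 37°C. Products were filter-captured, washed and counted by scintillation. IC50 came from a nonlinear dose-response fit; single-point tests used 50 µM.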

[2] = target: DNA (cytosine-5)-methyltransferase 1 (Mus musculus) (UniProt P13864); assay: Inhibition of N-terminal His6-tagged mouse DNMT1 (731 to 1602 residues) expressed in Escherichia coli BL21 (DE3) at 50 uM incubated for 15 mins before addition of [3H]-SAM and poly(dI-dC).poly(dI-dC) by liquid scintillation counting based radioactive methylation assay; how it was run: as §1
HCT-116 = assay: Antiproliferative activity against human HCT116 cells assessed as inhibition of cell proliferation at 1.25 to 10 uM after 24 to 72 hrs by MTT assay; type: functional, cell-based
How it was run: (§2)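 HCT116 maintained in McCoy's 5A and Capan-1 in DMEM, each with 10% FBS, at 37°C under 5% CO2. Cells were exposed to a range of compound concentrations from DMSO stocks, with DMSO-matched controls. Viability was read by MTT absorbance at 490 nm, and percent proliferation was normalized to control cells.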

CAPAN-1 = assay: Antiproliferative activity against human Capan1 cells assessed as inhibition of cell proliferation at 1.25 to 10 uM after 24 to 72 hrs by MTT assay; type: functional, cell-based; how it was run: as §2
[3] = Binding affinity to DNA (unknown origin) at 0.0625 to 0.5 mM by ethidium bromide dye based agarose gel electrophoresis method
[4] = target: DNA (cytosine-5)-methyltransferase 1 (Mus musculus) (UniProt P13864); assay: Inhibition of N-terminal His6-tagged mouse DNMT1 (731 to 1602 residues) at 200 uM expressed in Escherichia coli BL21 (DE3) incubated for 2 hrs using S-adenosylmethionine by ELISA
How it was run: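 Mouse DNMT1 was purified by HisTrap, SUMO-tag cleavage, heparin and gel filtration. 200 nM enzyme was incubated with 200 μM compound (1% DMSO) and AdoMet in DNMT assay buffer at 37°C for 2 h. Capture and detection antibodies were then applied, followed by developer for 10 min at room temperature. Absorbance was read at 450 nm, with AdoHcy as reference.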

[5] = target: DNA (cytosine-5)-methyltransferase 3A (Homo sapiens, UniProt Q9Y6K1); assay: Inhibition of DNMT3A (unknown origin) incubated for 15 mins before addition of [3H]-SAM and poly(dI-dC).poly(dI-dC) by liquid scintillation counting based radioactive methylation assay
[6] = target: DNA (cytosine-5)-methyltransferase 3B (Homo sapiens, UniProt Q9UBC3); assay: Inhibition of DNMT3B (unknown origin) incubated for 15 mins before addition of [3H]-SAM and poly(dI-dC).poly(dI-dC) by liquid scintillation counting based radioactive methylation assay
[7] = target: T2, Histone-lysine N-methyltransferase EHMT2 (Homo sapiens, UniProt Q96KQ7); assay: Inhibition of G9a (unknown origin) incubated for 15 mins before addition of biotinylated peptide H3 (1 to 21) and SAM by methylation assay
T2 sequence (Q96KQ7 whole entry): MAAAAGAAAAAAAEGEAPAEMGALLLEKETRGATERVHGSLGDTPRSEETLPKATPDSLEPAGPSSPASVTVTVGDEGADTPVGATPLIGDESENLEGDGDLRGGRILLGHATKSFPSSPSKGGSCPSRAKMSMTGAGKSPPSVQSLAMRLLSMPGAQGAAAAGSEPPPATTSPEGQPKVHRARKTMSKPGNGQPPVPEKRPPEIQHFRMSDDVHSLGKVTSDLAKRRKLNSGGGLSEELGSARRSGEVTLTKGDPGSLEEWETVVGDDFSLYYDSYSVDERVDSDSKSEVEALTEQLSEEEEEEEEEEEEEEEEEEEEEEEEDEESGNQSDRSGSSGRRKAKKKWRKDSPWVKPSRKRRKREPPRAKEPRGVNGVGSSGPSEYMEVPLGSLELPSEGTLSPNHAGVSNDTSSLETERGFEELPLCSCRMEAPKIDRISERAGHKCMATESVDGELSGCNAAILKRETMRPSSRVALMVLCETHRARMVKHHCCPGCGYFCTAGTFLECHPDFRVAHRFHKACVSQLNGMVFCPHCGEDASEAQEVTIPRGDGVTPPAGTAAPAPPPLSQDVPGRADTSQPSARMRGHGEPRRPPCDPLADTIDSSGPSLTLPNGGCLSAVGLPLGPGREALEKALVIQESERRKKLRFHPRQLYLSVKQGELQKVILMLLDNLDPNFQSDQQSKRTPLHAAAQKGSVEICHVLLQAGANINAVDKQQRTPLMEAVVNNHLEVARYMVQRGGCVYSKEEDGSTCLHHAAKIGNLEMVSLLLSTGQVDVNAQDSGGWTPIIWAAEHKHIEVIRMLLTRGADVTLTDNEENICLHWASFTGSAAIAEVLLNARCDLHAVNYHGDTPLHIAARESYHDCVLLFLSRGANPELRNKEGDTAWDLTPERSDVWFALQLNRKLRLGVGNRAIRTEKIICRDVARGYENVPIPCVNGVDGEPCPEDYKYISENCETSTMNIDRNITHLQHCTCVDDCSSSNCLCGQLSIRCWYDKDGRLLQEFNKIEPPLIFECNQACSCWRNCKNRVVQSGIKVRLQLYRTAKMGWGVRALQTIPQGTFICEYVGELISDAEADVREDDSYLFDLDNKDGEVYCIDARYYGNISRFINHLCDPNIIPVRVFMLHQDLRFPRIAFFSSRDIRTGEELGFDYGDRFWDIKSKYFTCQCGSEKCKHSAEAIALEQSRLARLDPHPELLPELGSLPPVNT
How it was run: (§3)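 AlphaLISA assays were run in modified Tris pH 9.0 with 100 nM biotinylated H3(1-21) and SAM at Km: MLL1 2 nM enzyme with 2 μM SAM; SUV39H1 3 nM with 20 μM; SET7/9 0.2 nM with 0.22 μM; G9a 0.03 nM with 50 μM. Enzyme and compound were preincubated for 15 min, then reacted for 60 min at room temperature before the beads were added. IC50 came from a nonlinear dose-response fit.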

[8] = target: T3, Histone-lysine N-methyltransferase SUV39H1 (Homo sapiens, UniProt O43463); assay: Inhibition of SUV39H1 (unknown origin) incubated for 15 mins before addition of biotinylated peptide H3 (1 to 21) and SAM by methylation assay; how it was run: as §3
T3 sequence (O43463 whole entry): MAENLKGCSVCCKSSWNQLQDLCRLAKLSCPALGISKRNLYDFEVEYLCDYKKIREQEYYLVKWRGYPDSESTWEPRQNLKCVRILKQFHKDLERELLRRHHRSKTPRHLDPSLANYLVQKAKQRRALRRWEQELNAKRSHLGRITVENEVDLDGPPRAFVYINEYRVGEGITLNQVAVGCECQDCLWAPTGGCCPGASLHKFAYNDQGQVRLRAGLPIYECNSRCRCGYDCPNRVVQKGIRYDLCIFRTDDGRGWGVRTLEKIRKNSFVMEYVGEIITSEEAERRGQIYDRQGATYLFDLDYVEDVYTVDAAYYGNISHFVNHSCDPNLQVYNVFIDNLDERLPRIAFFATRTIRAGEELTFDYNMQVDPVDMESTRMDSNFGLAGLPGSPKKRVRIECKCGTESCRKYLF

[9] = target: Histone-lysine N-methyltransferase 2A (Homo sapiens, UniProt Q03164); assay: Inhibition of MLL1 (unknown origin) incubated for 15 mins before addition of biotinylated peptide H3 (1 to 21) and SAM by methylation assay; how it was run: as §3
[10] = target: T4, Histone-lysine N-methyltransferase SETD7 (Homo sapiens, UniProt Q8WTS6); assay: Inhibition of SET7/9 (unknown origin) incubated for 15 mins before addition of biotinylated peptide H3 (1 to 21) and SAM by methylation assay; how it was run: as §3
T4 sequence (Q8WTS6 whole entry): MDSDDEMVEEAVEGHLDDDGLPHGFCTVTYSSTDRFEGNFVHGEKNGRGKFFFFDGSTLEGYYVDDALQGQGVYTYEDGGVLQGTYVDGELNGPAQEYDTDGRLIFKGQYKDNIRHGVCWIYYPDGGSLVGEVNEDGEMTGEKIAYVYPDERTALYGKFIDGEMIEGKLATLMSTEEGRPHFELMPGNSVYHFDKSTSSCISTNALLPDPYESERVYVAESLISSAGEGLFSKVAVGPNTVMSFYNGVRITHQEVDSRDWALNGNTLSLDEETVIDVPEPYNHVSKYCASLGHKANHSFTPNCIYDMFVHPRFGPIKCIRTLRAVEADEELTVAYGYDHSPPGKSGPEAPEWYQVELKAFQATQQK

[11] = target: DNA (cytosine-5)-methyltransferase 1 (Mus musculus) (UniProt P13864); assay: (§4) Binding affinity to N-terminal His6-tagged mouse DNMT1 (731 to 1602 residues) expressed in Escherichia coli BL21 (DE3) by SPR assay
How it was run: (§5)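 Measured by SPR at 25°C. Purified mouse DNMT1 was amine-coupled to a CM5 chip in 10 mM sodium acetate pH 5.0 and equilibrated overnight in HBS-EP (10 mM HEPES pH 7.4, 150 mM NaCl, 3 mM EDTA, 0.05% P20, 0.1% DMSO). Serially diluted compounds were injected with 120 s contact and 120 s dissociation, and KD was derived by the instrument evaluation software.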

[12] = target: T1, DNA (cytosine-5)-methyltransferase 1; assay: as §4; how it was run: as §5

DNA (cytosine-5)-methyltransferase 1 (Mus musculus), sequence (P13864 whole entry, the tested form may be a part): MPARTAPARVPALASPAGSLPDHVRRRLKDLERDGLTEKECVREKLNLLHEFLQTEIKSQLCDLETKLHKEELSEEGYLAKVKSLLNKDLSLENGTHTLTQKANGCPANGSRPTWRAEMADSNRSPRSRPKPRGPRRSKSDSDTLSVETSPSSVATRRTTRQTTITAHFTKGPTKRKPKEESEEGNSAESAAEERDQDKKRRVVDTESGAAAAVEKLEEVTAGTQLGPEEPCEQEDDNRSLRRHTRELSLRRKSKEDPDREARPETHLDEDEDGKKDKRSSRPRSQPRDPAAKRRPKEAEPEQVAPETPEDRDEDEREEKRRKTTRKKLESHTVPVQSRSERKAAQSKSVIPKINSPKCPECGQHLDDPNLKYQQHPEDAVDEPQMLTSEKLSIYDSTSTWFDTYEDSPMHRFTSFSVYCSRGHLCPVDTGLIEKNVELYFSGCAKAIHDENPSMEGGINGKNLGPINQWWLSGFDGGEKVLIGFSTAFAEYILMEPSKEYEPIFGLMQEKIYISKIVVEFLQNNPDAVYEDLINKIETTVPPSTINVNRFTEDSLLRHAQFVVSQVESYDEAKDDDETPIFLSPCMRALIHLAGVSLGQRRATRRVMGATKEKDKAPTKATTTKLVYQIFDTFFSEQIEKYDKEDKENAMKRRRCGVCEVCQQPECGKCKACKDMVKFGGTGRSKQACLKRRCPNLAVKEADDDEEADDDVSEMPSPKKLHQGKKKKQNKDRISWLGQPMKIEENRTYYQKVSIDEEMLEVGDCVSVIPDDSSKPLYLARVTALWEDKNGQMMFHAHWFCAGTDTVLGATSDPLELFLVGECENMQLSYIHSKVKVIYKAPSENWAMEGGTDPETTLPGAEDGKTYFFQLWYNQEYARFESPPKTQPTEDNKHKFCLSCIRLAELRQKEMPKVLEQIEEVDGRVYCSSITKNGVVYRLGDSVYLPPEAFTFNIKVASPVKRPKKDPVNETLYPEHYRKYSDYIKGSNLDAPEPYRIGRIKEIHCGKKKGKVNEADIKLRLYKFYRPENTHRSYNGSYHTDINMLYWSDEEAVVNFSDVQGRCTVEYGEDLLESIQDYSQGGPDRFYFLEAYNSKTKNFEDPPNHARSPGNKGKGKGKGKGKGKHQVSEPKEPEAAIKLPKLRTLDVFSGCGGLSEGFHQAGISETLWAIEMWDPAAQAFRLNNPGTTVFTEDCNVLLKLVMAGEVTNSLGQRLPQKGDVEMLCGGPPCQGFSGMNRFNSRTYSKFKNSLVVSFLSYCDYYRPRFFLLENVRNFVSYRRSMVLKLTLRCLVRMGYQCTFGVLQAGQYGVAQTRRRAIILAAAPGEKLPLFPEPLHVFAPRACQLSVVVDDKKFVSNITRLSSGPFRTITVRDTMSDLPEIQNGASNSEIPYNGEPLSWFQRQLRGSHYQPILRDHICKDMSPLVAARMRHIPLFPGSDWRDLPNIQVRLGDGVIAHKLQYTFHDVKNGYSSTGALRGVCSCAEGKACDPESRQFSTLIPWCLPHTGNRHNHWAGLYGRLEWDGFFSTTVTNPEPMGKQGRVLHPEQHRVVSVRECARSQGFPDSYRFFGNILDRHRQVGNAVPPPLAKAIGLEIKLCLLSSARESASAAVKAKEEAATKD
T1 sequence (P13864 whole entry, the tested form may be a part): as above
DNA (cytosine-5)-methyltransferase 3A, sequence (Q9Y6K1 whole entry, looked up): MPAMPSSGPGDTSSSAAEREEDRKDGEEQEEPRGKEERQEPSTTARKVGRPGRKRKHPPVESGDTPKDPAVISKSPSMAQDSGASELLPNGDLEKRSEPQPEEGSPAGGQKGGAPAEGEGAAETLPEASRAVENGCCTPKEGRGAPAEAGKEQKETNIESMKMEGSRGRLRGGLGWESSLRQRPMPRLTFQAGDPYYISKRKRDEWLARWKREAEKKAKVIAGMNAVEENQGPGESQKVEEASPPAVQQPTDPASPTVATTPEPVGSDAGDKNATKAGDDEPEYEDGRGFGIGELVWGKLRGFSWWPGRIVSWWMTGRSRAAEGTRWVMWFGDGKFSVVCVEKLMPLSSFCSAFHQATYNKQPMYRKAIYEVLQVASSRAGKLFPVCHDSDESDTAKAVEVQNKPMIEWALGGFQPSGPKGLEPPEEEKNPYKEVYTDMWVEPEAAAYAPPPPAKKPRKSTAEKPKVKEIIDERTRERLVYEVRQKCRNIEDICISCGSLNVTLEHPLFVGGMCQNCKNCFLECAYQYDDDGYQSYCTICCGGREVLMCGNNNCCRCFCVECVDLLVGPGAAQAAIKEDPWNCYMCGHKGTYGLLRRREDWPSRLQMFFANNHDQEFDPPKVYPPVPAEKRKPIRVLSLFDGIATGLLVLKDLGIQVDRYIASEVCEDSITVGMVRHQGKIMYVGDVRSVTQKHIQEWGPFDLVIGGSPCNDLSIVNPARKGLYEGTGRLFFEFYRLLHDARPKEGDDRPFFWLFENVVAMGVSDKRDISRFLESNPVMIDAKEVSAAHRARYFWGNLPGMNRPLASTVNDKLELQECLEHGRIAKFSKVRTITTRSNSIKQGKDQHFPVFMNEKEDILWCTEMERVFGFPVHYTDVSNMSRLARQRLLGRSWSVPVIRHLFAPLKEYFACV

Row | SMILES | IC50 [1] | inhibition [2] | also measured
1 | OC(CNCCc1c[nH]c2ccccc12)Cn1c2ccc(Cl)cc2c2cc(Cl)ccc21 (racemic) | 2.5 µM | 89.5% | –
2 | OCCNCC(O)Cn1c2ccc(Br)cc2c2cc(Br)ccc21 (racemic) | 14.1 µM | 99.7% | –
3 | CC1CCN(CC(O)Cn2c3ccccc3c3ccccc32)CC1 (racemic) | 84.1 µM | 52.4% | –
4 | O[C@@H](CNCCc1c[nH]c2ccccc12)Cn1c2ccccc2c2ccccc21 | 15.6 µM | – | inhibition (HCT-116): Active; inhibition (CAPAN-1): Active
5 | Cc1cc(Nc2ccc(NC(=O)c3ccc(Nc4ccnc5ccccc45)cc3)cc2)nc(N)n1 | – | – | Activity [3]: Active
6 | CCCN(CCC)CC(O)Cn1c2ccccc2c2ccccc21 (racemic) | – | 5.5% | –
7 | OC(CNCCc1ccccc1)Cn1c2ccccc2c2ccccc21 (racemic) | 20.7 µM | 73.9% | –
8 | CC(C)NC[C@H](O)COC(Cn1c2ccccc2c2ccccc21)Cn1c2ccccc2c2ccccc21 | 1.8 µM | – | inhibition (HCT-116): Active; inhibition (CAPAN-1): Active
9 | CNCC(O)Cn1c(C)c(C)c2ccccc21 (racemic) | – | 1.1% | –
10 | COCCNCC(O)Cn1c2ccccc2c2ccccc21 (racemic) | 29.6 µM | 71% | –
11 | CC(C)NC[C@@H](O)COC(Cn1c2ccccc2c2ccccc21)Cn1c2ccccc2c2ccccc21 | 2.5 µM | – | inhibition (HCT-116): Active; inhibition (CAPAN-1): Active
12 | COc1ccc(NCC(O)Cn2c3ccccc3c3ccccc32)cc1 (racemic) | – | 0.6% | –
13 | OCCCNCC(O)Cn1c2ccccc2c2ccccc21 (racemic) | – | 42.5% | –
14 | OC(CNCCc1c[nH]c2ccccc12)Cn1c2ccccc2c2ccccc21 (racemic) | 10.3 µM | – | inhibition [4]: > 60%; Activity [3]: inactive; IC50 [5]: > 200 µM; IC50 [6]: > 200 µM; IC50 [7]: > 150 µM; IC50 [8]: > 150 µM; IC50 [9]: > 150 µM; IC50 [10]: > 150 µM; Activity [11]: Dose-dependent effect; Kd [12]: 1.09 µM
15 | OC(CN1CCOCC1)Cn1c2ccccc2c2ccccc21 (racemic) | – | -5% | –
16 | OC(CNCc1ccccc1)Cn1c2c(c3ccccc31)CCCC2 (racemic) | 80.9 µM | 62.9% | –
17 | OC(CNC1CC1)Cn1c2ccccc2c2ccccc21 (racemic) | – | 42.6% | –
18 | O[C@H](CNCCc1c[nH]c2ccccc12)Cn1c2ccccc2c2ccccc21 | 7.3 µM | – | inhibition (HCT-116): Active; inhibition (CAPAN-1): Active
19 | OC(CNCCOc1ccccc1)Cn1c2ccccc2c2ccccc21 (racemic) | – | 29.7% | –
20 | Cc1c(C)n(CC(O)CNC2CCCCC2)c2ccccc12 (racemic) | – | 2.4% | –
21 | Nc1ncnc2c1ncn2[C@@H]1O[C@H](CSCC[C@H](N)C(=O)O)[C@@H](O)[C@H]1O | – | – | inhibition [4]: Active
22 | OC(CNCC1CCCO1)Cn1c2ccccc2c2ccccc21 (racemic) | – | 40.1% | –
23 | COc1cccc2c1C(=O)c1c(O)c3c(c(O)c1C2=O)C[C@@](O)(C(=O)CO)C[C@@H]3O[C@H]1C[C@H](N)[C@H](O)[C@H](C)O1 | – | – | Activity [3]: Active
